Measured values from ChEMBL document CHEMBL4342528, “Discovery of a First-in-Class Protein Arginine Methyltransferase 6 (PRMT6) Covalent Inhibitor” (J Med Chem, 2020).

Columns and labels:
[1] = molecular target: T1, Histone-arginine methyltransferase CARM1 (Homo sapiens) (UniProt Q86X55); assay: Inhibition of PRMT4 (unknown origin) assessed as reduction in incorporation of [3H]-labeled methyl group into biotinylated substrate using [3H-SAM] at 10 uM incubated for 1 hr by scintillation proximity assay
T1 sequence (whole entry): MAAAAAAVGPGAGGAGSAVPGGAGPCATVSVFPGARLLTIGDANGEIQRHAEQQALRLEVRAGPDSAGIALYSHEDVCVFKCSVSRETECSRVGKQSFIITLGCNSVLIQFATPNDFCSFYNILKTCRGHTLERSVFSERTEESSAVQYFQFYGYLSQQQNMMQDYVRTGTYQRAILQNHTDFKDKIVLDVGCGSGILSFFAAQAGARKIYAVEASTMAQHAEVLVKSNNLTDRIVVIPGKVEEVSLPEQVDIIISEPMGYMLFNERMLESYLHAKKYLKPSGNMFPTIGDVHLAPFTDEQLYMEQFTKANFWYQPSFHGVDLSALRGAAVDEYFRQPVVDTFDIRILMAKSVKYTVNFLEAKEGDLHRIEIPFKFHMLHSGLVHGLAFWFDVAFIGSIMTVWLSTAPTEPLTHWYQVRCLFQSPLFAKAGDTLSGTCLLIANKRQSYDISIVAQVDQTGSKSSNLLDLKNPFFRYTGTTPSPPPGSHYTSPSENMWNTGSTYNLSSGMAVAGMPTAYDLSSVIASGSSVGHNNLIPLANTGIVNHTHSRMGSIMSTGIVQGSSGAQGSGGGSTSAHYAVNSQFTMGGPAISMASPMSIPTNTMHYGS
Outline: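 Panel of 33 methyltransferases (22 PKMTs, 3 DNMTs, 8 PRMTs), each tested at 10 and 50 μM compound. Activity was read as ³H-methyl transfer from ³H-SAM in a radiometric assay done as previously described.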

HEK-293T = assay: Toxicity in HEK293T cells assessed as reduction in cell viability up to 20 uM incubated for 3 days by CCK8 assay; format: cell-based; conditions: human, 72 h
Outline: (§1)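 Cells seeded 1×10^4 per well in triplicate, treated after 24 h with serial dilutions from 20 μM for 3 days; CCK-8 (WST-8) added, 4 h at 37 °C, absorbance at 450 nm; mean ± SD of three replicate experiments.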

PNT2 = assay: Toxicity in human PNT2 cells assessed as reduction in cell viability up to 20 uM incubated for 3 days by CCK8 assay; format: cell-based; conditions: pnt2, 72 h; outline: as §1

C=CC(=O)Nc1cccc(-c2c[nH]cc2CN(C)CCN)c1
inhibition [1]: > 90% | Activity (HEK-293T): Non-Toxic | Activity (PNT2): Non-Toxic
